Blank lines part the entries; values can stand above or below the compound they belong to.
Columns and labels:
[1] = target: T1, Polyunsaturated fatty acid 5-lipoxygenase (Rattus norvegicus, UniProt P12527); assay: In vitro inhibition of 5-lipoxygenase from RBL-1 cells; format: cell-based
T1 sequence (P12527 whole entry): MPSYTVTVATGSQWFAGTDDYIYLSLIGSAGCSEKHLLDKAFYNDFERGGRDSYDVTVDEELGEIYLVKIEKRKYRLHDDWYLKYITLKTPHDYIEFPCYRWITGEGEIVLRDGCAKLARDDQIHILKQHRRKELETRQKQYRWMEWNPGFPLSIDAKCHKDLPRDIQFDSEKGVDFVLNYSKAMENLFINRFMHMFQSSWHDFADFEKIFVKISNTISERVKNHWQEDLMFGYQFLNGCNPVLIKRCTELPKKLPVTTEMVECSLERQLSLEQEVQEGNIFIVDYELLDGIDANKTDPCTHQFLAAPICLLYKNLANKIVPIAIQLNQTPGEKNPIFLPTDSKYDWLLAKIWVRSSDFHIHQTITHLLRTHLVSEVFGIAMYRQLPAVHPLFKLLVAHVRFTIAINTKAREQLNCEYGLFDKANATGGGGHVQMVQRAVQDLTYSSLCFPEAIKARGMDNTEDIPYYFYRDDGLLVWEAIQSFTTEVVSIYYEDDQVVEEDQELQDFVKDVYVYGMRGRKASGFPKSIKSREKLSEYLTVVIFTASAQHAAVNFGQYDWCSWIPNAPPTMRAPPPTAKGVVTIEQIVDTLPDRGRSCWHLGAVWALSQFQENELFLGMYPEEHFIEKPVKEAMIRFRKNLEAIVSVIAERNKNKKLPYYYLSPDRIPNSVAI
Summary of the method: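 Enzyme source is the 20000g supernatant of RBL-1 cells, assayed for 5-lipoxygenase inhibition. IC50 is reported in µM with a range in parentheses.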

[2] = In vivo inhibition of biosynthesis of leukotriene in rat peritoneal anaphylaxis model at 200 umol/kg; format: functional
Summary of the method: (§1)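 Rats receive a single oral dose of 200 µmol/kg, and in vivo activity is measured 1 h after dosing in the peritoneal anaphylaxis model. The result is given as % inhibition of leukotriene biosynthesis or flagged as not significant.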

Rattus norvegicus = assay: Plasma concentration 1 hr after oral administration of a dose of 200 uM/kg; format: functional, organism-based
Summary of the method: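 Rats are dosed orally at 200 µmol/kg, and plasma drug concentration is measured 1 h later. Values are the average ± range of two determinations, and the stated detection limit is 2.0 µM.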

[3] = In vivo Inhibition of biosynthesis of leukotriene in rat peritoneal anaphylaxis model; format: functional
Summary of the method: (§2)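 Test compounds are given orally to rats in the peritoneal anaphylaxis model, and leukotriene biosynthesis is measured in vivo. ED50 is expressed in µmol/kg, with the range in parentheses and the mg/kg equivalent.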

[4] = In vivo inhibition of biosynthesis of leukotriene in rat peritoneal anaphylaxis model; format: functional; summary of the method: as §2
[5] = In vivo inhibition of biosynthesis of leukotriene in rat peritoneal anaphylaxis model at 200 uMKg; format: functional; summary of the method: as §1
[6] = In vivo inhibition of biosynthesis of leukotriene in rat peritoneal anaphylaxis model at 200 uM/Kg; format: functional; summary of the method: as §1
[7] = In vivo inhibition of biosynthesis of leukotriene in rat peritoneal anaphylaxis model at 200 mg/Kg; format: functional
[8] = In vivo inhibition of biosynthesis of leukotriene in rat peritoneal anaphylaxis model; non significant at 200 umol/kg; format: functional; summary of the method: as §1
[9] = Rattus norvegicus, read-out: ED50

IC50 [1]: 1300 nM
Structure (SMILES): CCCCOc1ccc(C(C)N(O)C(=O)c2ccccc2)cc1 (stereo not given)
inhibition in vivo at 200 µmol/kg [2]: < 40%

IC50 [1]: 460 nM
Structure (SMILES): CC(=O)N(O)Cc1ccc(OCc2ccccc2)cc1
Concentration (Rattus norvegicus): 2.1 µM

IC50 [1]: 790 nM
Structure (SMILES): CCCCOc1ccc(C(C)N(O)C(C)=O)cc1 (stereo not given)
ED50 [3, 9]: 17 mg/kg
ED50 [4, 9]: 68 µmol/kg
Concentration (Rattus norvegicus): 65.7 µM

IC50 [1]: 500 nM
Structure (SMILES): CC(=O)N(O)C(C)c1ccc(OC(C)c2ccccc2)cc1 (stereo not given)
ED50 [3, 9]: 28 mg/kg
ED50 [4, 9]: 92 µmol/kg
Concentration (Rattus norvegicus): 106 µM

IC50 [1]: 880 nM
Structure (SMILES): CCCCOc1ccc(C(C(C)C)N(O)C(C)=O)cc1 (stereo not given)
Concentration (Rattus norvegicus): < 2 µM

IC50 [1]: 1100 nM
Structure (SMILES): CCCCOc1ccc(CN(O)C(C)=O)cc1

IC50 [1]: 540 nM
Structure (SMILES): CCCCOc1ccc(CC(C)N(O)C(C)=O)cc1 (stereo not given)
Inhibition [5]: 74%

IC50 [1]: 740 nM
Structure (SMILES): CCCCOc1ccc(C(CC)N(O)C(C)=O)cc1 (stereo not given)
ED50 [3, 9]: 50 mg/kg
ED50 [4, 9]: 188 µmol/kg

IC50 [1]: 190 nM
Structure (SMILES): CC(=O)N(O)C(C)c1ccc(SCc2ccccc2)cc1 (stereo not given)

IC50 [1]: 2600 nM
Structure (SMILES): CC(=O)N(O)C(C)c1ccc(OCc2ccncc2)cc1 (stereo not given)
ED50 [3, 9]: 9 mg/kg
ED50 [4, 9]: 32 µmol/kg
Concentration (Rattus norvegicus): 152 µM

IC50 [1]: 410 nM
Structure (SMILES): CC(=O)N(O)C(C)c1ccc(OCCc2ccccc2)cc1 (stereo not given)
ED50 [3, 9]: 15 mg/kg
ED50 [4, 9]: 49 µmol/kg

IC50 [1]: 570 nM
Structure (SMILES): CCCCOc1ccc(C(CCCC)N(O)C(C)=O)cc1 (stereo not given)
inhibition in vivo at 200 µmol/kg [2]: < 40%

IC50 [1]: 760 nM
Structure (SMILES): CC(=O)N(O)C(C)c1ccccc1OCc1ccccc1 (stereo not given)
inhibition in vivo at 200 mg/kg [7]: < 40%

IC50 [1]: 750 nM
Structure (SMILES): CCCCOc1ccc(OCCN(O)C(C)=O)cc1
ED50 [3, 9]: 22 mg/kg
ED50 [4, 9]: 84 µmol/kg

IC50 [1]: 400 nM
Structure (SMILES): CC(=O)N(O)C(C)c1ccc(OCc2ccc3ccccc3n2)cc1 (stereo not given)
ED50 [3, 9]: 17 mg/kg
ED50 [4, 9]: 51 µmol/kg

IC50 [1]: 940 nM
Structure (SMILES): CC(c1ccc(OCc2ccccc2)cc1)N(O)C=O (stereo not given)
inhibition in vivo at 200 µmol/kg [8]: < 40%
Concentration (Rattus norvegicus): 2.3 µM

IC50 [1]: 370 nM
Structure (SMILES): CC(=O)N(O)C(C)c1ccc(Oc2ccccc2)cc1 (stereo not given)
ED50 [3, 9]: 12 mg/kg
ED50 [4, 9]: 47 µmol/kg
Concentration (Rattus norvegicus): 52 µM

IC50 [1]: 4900 nM
Structure (SMILES): CC(=O)N(O)C(C)c1ccc(OC2c3ccccc3-c3ccccc32)cc1 (stereo not given)
Inhibition [6]: <40%

IC50 [1]: 320 nM
Structure (SMILES): CCCCOc1ccc(CCCN(O)C(C)=O)cc1

IC50 [1]: 370 nM
Structure (SMILES): CC(=O)N(O)C(C)c1ccc(OCc2ccccc2)cc1 (stereo in doubt; 7)

Further lines, the compound ahead of its results:

Structure (SMILES): CC(c1ccc(OCc2ccccc2)cc1)N(O)C(=O)c1ccccc1 (stereo not given)
IC50 [1]: 690 nM
inhibition in vivo at 200 µmol/kg [2]: < 40%
Concentration (Rattus norvegicus): < 2 µM

Structure (SMILES): CC(=O)N(O)C(C)c1ccc(/C=C/c2ccccc2)cc1 (stereo not given)
IC50 [1]: 290 nM

Structure (SMILES): CC(=O)N(O)C(c1ccc(OCc2ccccc2)cc1)C(C)C (stereo not given)
IC50 [1]: 780 nM
inhibition in vivo at 200 µmol/kg [2]: < 40%

Structure (SMILES): CC(C)C(=O)N(O)C(C)c1ccc(OCc2ccccc2)cc1 (stereo not given)
IC50 [1]: 470 nM
inhibition in vivo at 200 µmol/kg [2]: < 40%

Structure (SMILES): CC(=O)N(O)C(C)c1ccc(C(C)Oc2ccccc2)cc1 (stereo not given)
IC50 [1]: 460 nM
Inhibition [6]: 47%

Structure (SMILES): CC(=O)N(O)C(C)c1ccc(OCc2ccccc2)cc1 (stereo in doubt; 5) [listing 1 of 2 here]
Concentration (Rattus norvegicus): 70 µM

Structure (SMILES): CCCCOc1cccc(C(C)N(O)C(C)=O)c1 (stereo not given)
IC50 [1]: 390 nM

Structure (SMILES): CC(=O)N(O)C(C)c1ccc(OC(c2ccccc2)C(C)C)cc1 (stereo not given)
IC50 [1]: 610 nM
Inhibition [6]: <40%
Concentration (Rattus norvegicus): 10.7 µM

Structure (SMILES): CCCCOc1ccc(C(C)(C)N(O)C(C)=O)cc1
IC50 [1]: 650 nM
inhibition in vivo at 200 µmol/kg [2]: < 40%

Structure (SMILES): CC(=O)N(O)C(C)c1ccc(OCc2c(C)cc(C)cc2C)cc1 (stereo not given)
IC50 [1]: 620 nM
Inhibition [6]: <40%

Structure (SMILES): CC(=O)N(O)C(C)c1cccc(OCc2ccccc2)c1 (stereo not given)
IC50 [1]: 330 nM
ED50 [3, 9]: 19 mg/kg
ED50 [4, 9]: 68 µmol/kg

Structure (SMILES): CCCCOc1ccc(C(C)N(O)C=O)cc1 (stereo not given)
IC50 [1]: 1900 nM
inhibition in vivo at 200 µmol/kg [2]: < 40%

Structure (SMILES): CCCCOc1ccc(CCN(O)C(C)=O)cc1
IC50 [1]: 380 nM
inhibition in vivo at 200 µmol/kg [2]: < 40%

Structure (SMILES): CC(=O)N(O)C(C)c1ccc(OCc2ccccc2)cc1 (stereo in doubt; 5) [listing 2 of 2 here]
ED50 [3]: 8 mg/kg
ED50 [4]: 28 µM/kg

Structure (SMILES): CCCCOc1ccc(CCC(C)N(O)C(C)=O)cc1 (stereo not given)
IC50 [1]: 360 nM
ED50 [3, 9]: 35 mg/kg
ED50 [4, 9]: 120 µmol/kg
